The values below come from paper PMC2695546 (Psychopharmacology, 2009).

Counter-ions that a name gives are not always drawn. Like-named read-outs stand apart in the source and are kept apart here.

Data set [1] concerns capsaicin-sensitized mice. As to the kind of experiment: Capsaicin-induced mechanical hypersensitivity. It counts as in vivo, mouse.
In a further data set the test system is mice. The data set is described as follows: Rotarod test. The note with it: for Effect on rotarod latency: 45 min after s.c., mg/kg: HP 0.06, HP-Met-I 64, HP-Met-II 0.25, (−)-sulpiride 100, HP-Met-III 128, PRE-084 64; for Effect of PRE-084 on the drug's effect in the rotarod test: PRE-084 64 mg/kg s.c., HP 0.125 mg/kg, HP-Met-II 1 mg/kg s.c. Format: in vivo, mouse. The essentials: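 Female CD-1 mice (25–30 g), housed at 21 ± 1°C on a 12-h light/dark cycle. Motor coordination was tested on an accelerating rotarod. Latency to fall was recorded before injection (time 0) and 45 min after s.c. dosing. PRE-084 was injected s.c. immediately before the other drug, at a separate site. Controls received an equal volume of vehicle.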

Another data set deals with σ1 receptor (Mus musculus, UniProt O55242). The data set is described as follows: [3H]. It counts as binding.
Where [2] appears, read: from dose–response curves, s.c., capsaicin 1 µg i.pl., 0.5 g force.
Where [3] appears, read: naloxone 1 mg/kg s.c., morphine 0.25, HP 0.06, HP-Met-II 0.25, HP-Met-I 64 mg/kg s.c.
The mark [4] stands for this setting: read-out: IC50 (concentration of unlabeled drug that inhibited the specific binding of [3H](+)-pentazocine by 50%), mouse brain membranes P2 fraction, 5 nM [3H](+)-pentazocine, 240 min, 30°C, pH 8.

In the case of `CCN1CCC[C@H]1CNC(=O)c1cc(S(N)(=O)=O)ccc1OC` [(−)-Sulpiride, (−)-sulpiride], in data set [1] (mouse, in vivo), the “ED50 (dose producing half of the maximal antiallodynic effect)” value is “Inactive^a”. Besides, the “Effect on rotarod latency” value with mice is “devoid of any effect”. This compound also came in with an IC50 against σ1 receptor of over 10000 nM.
Take `CN1CCN(CCc2ccc(Cl)c(Cl)c2)CC1.Cl.Cl` [BD-1063, 1-[2-(3,4-dichlorophenyl)ethyl]-4-methylpiperazine dihydrochloride]: in data set [1] (mouse, in vivo), the “Effect of PRE-084 on the antiallodynic effect of the drug” value was “completely antagonized”.
Consider `OC1(c2ccc(Cl)cc2)CCNCC1` [Haloperidol metabolite I, 4-(4-chlorophenyl)-4-hydroxypiperidine], for which, in data set [1] (setting [2]), the “Emax (maximum antiallodynic effect)” value worked out at 62.27 ± 6.99%. For the same compound, in data set [1] (mouse, in vivo), the “Effect of PRE-084 on the antiallodynic effect of the drug” value was “completely and dose-dependently prevented”; the “Effect of naloxone on the antiallodynic effect of the drug” value (“Effect of naloxone” below) is reported as “did not significantly modify”. Besides, the “Effect on rotarod latency” value in the data set with mice was “no effect”. Further, the IC50 on σ1 receptor stood at 254 ± 18.4 nM.
Consider `OC(CCCN1CCC(O)(c2ccc(Cl)cc2)CC1)c1ccc(F)cc1` (stereo not drawn) [Haloperidol metabolite II, 4-(4-chlorophenyl)-α-(4-fluorophenyl)-4-hydroxy-1-piperidinebutanol], for which, in data set [1] (setting [2]), the “Emax (maximum antiallodynic effect)” value is given as 100%. Also, the “Effect of naloxone” value in data set [1] (setting [3]) is recorded as “did not significantly modify”. Moreover, the “Antiallodynic effect at higher doses” value in data set [1] (s.c., HP 0.125 mg/kg, HP-Met-II 1 mg/kg) was found to be 100%. In the data set with mice, the “Effect on rotarod latency” value is “no effect” and the “Effect of PRE-084 on the drug's effect in the rotarod test” value is given as “not prevented”. At σ1 receptor, this compound had an IC50 of 12.8 ± 0.69 nM.
For the compound `O=C(O)CCC(=O)c1ccc(F)cc1` [Haloperidol metabolite III, p-fluorobenzoylpropionic acid], the “Effect on rotarod latency” value in the data set with mice was “devoid of any effect”. For the same compound, the IC50 at σ1 receptor (setting [4]) is over 10000 nM.
As for `O=C(CCCN1CCC(O)(c2ccc(Cl)cc2)CC1)c1ccc(F)cc1` [Haloperidol, haloperidol], in data set [1] (mouse, in vivo), the “Antiallodynic effect at higher doses” value was found to be 100%, the “Effect of PRE-084 on the antiallodynic effect of the drug” value is “dose-dependent reversion” and the “Effect of naloxone” value is recorded as “did not significantly modify”. The “Emax (maximum antiallodynic effect)” value in data set [1] (mouse, in vivo, sc) is listed as 100%. Further, in the data set on mice, the “Effect on rotarod latency” value was “no effect” and the “Effect of PRE-084 on the drug's effect in the rotarod test” value is “not prevented”.
As to `Cl.O=C(OCCN1CCOCC1)C1(c2ccccc2)CCCCC1` [PRE-084, 2-(4-morpholinethyl)1-phenylcyclohexanecarboxylate) hydrochloride], the IC50 on σ1 receptor (setting [4]) worked out at 171 ± 18.4 nM.
For `Cl.O=C(OCCN1CCOCC1)C1(c2ccccc2)CCCCC1` [PRE-084], the “Effect on rotarod latency” value in the data set on mice is recorded as “devoid of any effect”.
Turning to `COc1cc(CNC(=O)CCCC/C=C/C(C)C)ccc1O` [capsaicin], the “Decrease in the EF50 value for inducing paw withdrawal in comparison to control mice” value in data set [1] (capsaicin 1 µg i.pl. vs DMSO-treated) is on record as 9.4 fold. For the same compound, the “EF50 (force producing half the maximal reduction in paw withdrawal latency time)” value in data set [1] (capsaicin 1 µg i.pl., 15 min before stimulation, forces 0.05–8 g) is recorded as 0.30 ± 0.02 g.
In turn, `Clc1cccc(Cl)c1N=C1NCCN1` [clonidine] registered an IC50 at σ1 receptor of over 10000 nM.
`NCC1(CC(=O)O)CCCCC1` [gabapentin]: the IC50 at σ1 receptor was over 10000 nM.
As for `CN1CC[C@]23c4c5ccc(O)c4O[C@H]2[C@@H](O)C=C[C@H]3[C@H]1C5` [morphine, morphine hydrochloride], the “Effect of naloxone” value in data set [1] (setting [3]) is listed as “reversed”.
Take `CS(=O)(=O)c1ccc(C2=C(c3ccccc3)C(=O)OC2)cc1` [rofecoxib]: the IC50 at σ1 receptor is over 10000 nM.
